Results from ChEMBL document CHEMBL1124429, “Heterocyclic analogues of benzamide antiarrhythmic agents” (J Med Chem, 1989).
Several values for one entry are separate records, joined by “and”; a condition that tells them apart may be missing. Equal entries are not always repeated.

Legend:
Canis familiaris [1] = species on record: Canis familiaris; test: Percent change from control in the rate of rise of phase 0 of the action potential at 10 uM concentration on Canine Purkinje fibers.; parameters: species or system Canis lupus familiaris, Purkinje fiber; conditions: dog, in vitro
Canis familiaris [2] = species on record: Canis familiaris; test: Maximum Percent change from control in the rate of rise of phase 0 of the action potential at 10 uM concentration on Canine Purkinje fibers.; type: functional, Canis lupus familiaris, Purkinje fiber; conditions: dog, in vitro
Procedure, shortened: (§1)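 Isolated canine Purkinje fibers were superfused with physiological saline gassed with 95% O2/5% CO2 (pH 7.35–7.40) at 36 ± 0.5 °C. Paced at 1.0 Hz with 2-ms pulses at twice diastolic threshold. After up to 1 h stabilization, compounds were tested over 10^-8 to 10^-3 M, 30 min per concentration, one compound per fiber, with vehicle controls. Intracellular microelectrodes (3 M KCl) recorded Vmax and APD95; maximum percent change from control is reported with its concentration.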

Canis familiaris [3] = species on record: Canis familiaris; test: Maximum Percent change from control in the rate of rise of phase 0 of the action potential at 30 uM concentration on Canine Purkinje fibers.; parameters: species or system Canis lupus familiaris, Purkinje fiber; conditions: dog, in vitro; procedure, shortened: as §1
Canis familiaris [4] = species on record: Canis familiaris; test: Maximum percent change in conduction time (CT) at 100 uM concentration tested on Canine ventricular muscle fibre; type: functional, Canis lupus familiaris, Muscle tissue
Procedure, shortened: (§2)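 Canine right ventricular papillary muscle strips were superfused at 36 ± 0.5 °C with saline gassed with 95% O2/5% CO2. Diastolic threshold was found with 2-ms stimuli at 4000 ms cycle length, then pacing at 4× threshold for 60 min equilibration. FRP was measured at 1000 ms cycle length by S1-S2 premature stimulus after every tenth S1. Conduction time came from a bipolar electrogram. Various compound concentrations were tested, one compound per strip, with vehicle controls. Percent change from control was taken at 10 µM, or the maximum change with its concentration; for N ≥ 3, mean with range.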

Canis familiaris [5] = species on record: Canis familiaris; test: Percent change from control in conduction time (CT) at uM concentration tested on Canine ventricular muscle fibre.; M is minimal(<10% change in CT); type: functional; conditions: Canis lupus familiaris; Muscle tissue; procedure, shortened: as §2
Canis familiaris [6] = species on record: Canis familiaris; test: Maximum percent change in repolarization at 100 uM concentration on Canine Purkinje fibers.; type: functional, Canis lupus familiaris, Purkinje fiber; procedure, shortened: as §1
Canis familiaris [7] = species on record: Canis familiaris; test: Maximum percent change in repolarization at 10 uM concentration on Canine Purkinje fibers.; type: functional, Canis lupus familiaris, Purkinje fiber; procedure, shortened: as §1
Canis familiaris [8] = species on record: Canis familiaris; test: Percent change in repolarization at 10 Purkinje fibers.; value ranges from 5-16; type: functional, Canis lupus familiaris, Purkinje fiber
Procedure, shortened: (§3)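 Canine Purkinje fibers were held in oxygenated (95% O2–5% CO2) physiological saline, pH 7.35–7.40, at 36 ± 0.5 °C and paced at 1.0 Hz with 2-ms pulses at twice diastolic threshold. Intracellular microelectrodes (3 M KCl) recorded Vmax and APD95 simultaneously. After up to 1 h of stabilization, compounds were tested from 10^-8 to 10^-3 M with 30 min per concentration. One compound per fiber, with vehicle controls. For N ≥ 3, values are the mean with the range.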

Canis familiaris [9] = species on record: Canis familiaris; test: Maximum percent change in functional refractory period (FRP) at 1 uM on Canine ventricular muscle fibre.; parameters: species or system Canis lupus familiaris, Muscle tissue; procedure, shortened: as §2
Canis familiaris [10] = species on record: Canis familiaris; test: Percent change from control in the functional refractory period (FRP) at 10 uM conc. on Canine ventricular muscle fibre.; parameters: species or system Canis lupus familiaris, Muscle tissue; procedure, shortened: as §2
Cavia porcellus [11] = species on record: Cavia porcellus; test: Concentration of compound which gives a 20% decrease in contractile force was tested from individual experiments on papillary muscle of guinea pig, activity was expressed as EC-20.; type: functional; conditions: Muscle tissue
Procedure, shortened: (§4)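 Contractile force measured in an isolated cardiac muscle preparation. Value is the concentration giving a 20% decrease in force of contraction. NR marks that this decrease was not reached. Values come from individual experiments; for N ≥ 3, the mean is given with the range.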

Canis familiaris [12] = species on record: Canis familiaris; test: (§5) Maximum Percent change from control in the rate of rise of phase 0 of the action potential at 100 uM concentration on Canine Purkinje fibers.; type: Canis lupus familiaris, Purkinje fiber; conditions: dog, in vitro; procedure, shortened: as §1
Canis familiaris [13] = species on record: Canis familiaris; test: Percent change from control in conduction time (CT) at 10 uM concentration tested on Canine ventricular muscle fibre.; M is minimal(<10% change in CT); type: functional; conditions: Canis lupus familiaris, Muscle tissue; procedure, shortened: as §2
Canis familiaris [14] = species on record: Canis familiaris; test: Percent change in repolarization at 10 Purkinje fibers.; value ranges from 9-18; type: functional, Canis lupus familiaris, Purkinje fiber; procedure, shortened: as §3
Canis familiaris [15] = species on record: Canis familiaris; test: Maximum percent change in functional refractory period (FRP) at 100 uM on Canine ventricular muscle fibre.; parameters: species or system Canis lupus familiaris, Muscle tissue; procedure, shortened: as §2
[16] = Maximum Percent change from control in the rate of rise of phase 0 of the action potential at 30 uM concentration on Canine Purkinje fibers; CB is conduction block.; type: functional, tissue-based; conditions: Purkinje fiber; procedure, shortened: as §1
Canis familiaris [17] = species on record: Canis familiaris; test: Percent change from control in conduction time (CT) at 10 uM concentration tested on Canine ventricular muscle fibre.; type: functional, Canis lupus familiaris, Muscle tissue; procedure, shortened: as §2
Canis familiaris [18] = species on record: Canis familiaris; test: Maximum percent change in repolarization at 30 uM concentration on Canine Purkinje fibers.; type: functional, Canis lupus familiaris, Purkinje fiber; procedure, shortened: as §1
Canis familiaris [19] = species on record: Canis familiaris; test: Percent change in repolarization at 10 Purkinje fibers.; value ranges from -23-17; type: functional, Canis lupus familiaris, Purkinje fiber; procedure, shortened: as §3
Cavia porcellus [20] = species on record: Cavia porcellus; test: Concentration of compound which gives a 20% decrease in contractile force was tested on papillary muscle of guinea pig, activity was expressed as EC-20.; type: functional; conditions: Muscle tissue; procedure, shortened: as §4
Canis familiaris [21] = species on record: Canis familiaris; test: Percent change from control in the rate of rise of phase 0 of the action potential at 10 uM concentration on Canine Purkinje fibers.; value ranges from -21- -37; type: organism-based, Canis lupus familiaris, Purkinje fiber; conditions: dog, in vitro
[22] = Maximum Percent change from control in the rate of rise of phase 0 of the action potential at 100 Purkinje fibers.; type: tissue-based, Purkinje fiber; procedure, shortened: as §1
Canis familiaris [23] = species on record: Canis familiaris; test: Maximum percent change in conduction time (CT) at 10 uM concentration tested on Canine ventricular muscle fibre; value ranges from -12 - -5; type: functional, Canis lupus familiaris, Muscle tissue; procedure, shortened: as §2
Canis familiaris [24] = species on record: Canis familiaris; test: Percent change from control in conduction time (CT) at 10 uM concentration tested on Canine ventricular muscle fibre.; value ranges from -12 - -5; type: functional, Canis lupus familiaris, Muscle tissue; procedure, shortened: as §2
Canis familiaris [25] = species on record: Canis familiaris; test: Percent change in repolarization at 10 Purkinje fibers; value ranges from -11- -25.; type: functional, Canis lupus familiaris, Purkinje fiber; procedure, shortened: as §3
Canis familiaris [26] = species on record: Canis familiaris; test: Maximum percent change in functional refractory period(FRP) of compound (10 uM) was tested from individual experiment on Canine ventricular muscle fibre.; parameters: species or system Canis lupus familiaris, Muscle tissue; procedure, shortened: as §2
Canis familiaris [27] = species on record: Canis familiaris; test: Percent change from control in the functional refractory period (FRP) at 10 uM conc. on Canine ventricular muscle fibre.; value ranges from -1-20; parameters: species or system Canis lupus familiaris, Muscle tissue; procedure, shortened: as §2
Canis familiaris [28] = species on record: Canis familiaris; test: Maximum percent change in conduction time (CT) at 1 uM concentration tested on Canine ventricular muscle fibre; type: functional, Canis lupus familiaris, Muscle tissue; procedure, shortened: as §2
Canis familiaris [29] = species on record: Canis familiaris; test: Maximum percent change in repolarization at 0.1 uM concentration on Canine Purkinje fibers.; type: functional, Canis lupus familiaris, Purkinje fiber; procedure, shortened: as §1
Canis familiaris [30] = species on record: Canis familiaris; test: Percent change in repolarization at 10 Purkinje fibers.; value ranges from 1-4; type: functional, Canis lupus familiaris, Purkinje fiber; procedure, shortened: as §3
Cavia porcellus [31] = species on record: Cavia porcellus; test: Concentration of compound which gives a 20% decrease in contractile force was tested on papillary muscle of guinea pig, activity was expressed as EC-20; N.R. is not reached.; type: functional; conditions: Muscle tissue; procedure, shortened: as §4
Canis familiaris [32] = species on record: Canis familiaris; test: Maximum Percent change from control in the rate of rise of phase 0 of the action potential at 1 uM concentration on Canine Purkinje fibers.; parameters: species or system Canis lupus familiaris, Purkinje fiber; procedure, shortened: as §1
Canis familiaris [33] = species on record: Canis familiaris; test: Percent change from control in the rate of rise of phase 0 of the action potential at 10 uM concentration on Canine Purkinje fibers.; value ranges from -32-3; parameters: species or system Canis lupus familiaris, Purkinje fiber; conditions: dog, in vitro
Canis familiaris [34] = species on record: Canis familiaris; test: Maximum percent change in conduction time (CT) at 10 uM concentration tested on Canine ventricular muscle fibre; type: functional, Canis lupus familiaris, Muscle tissue; procedure, shortened: as §2
Canis familiaris [35] = species on record: Canis familiaris; test: Percent change in repolarization at 10 Purkinje fibers.; value ranges from 0-25; type: functional, Canis lupus familiaris, Purkinje fiber; procedure, shortened: as §3
Canis familiaris [36] = species on record: Canis familiaris; test: as §5; parameters: species or system Canis lupus familiaris, Purkinje fiber; procedure, shortened: as §1
Canis familiaris [37] = species on record: Canis familiaris; test: Percent change from control in the functional refractory period (FRP) at 10 uMconc. on Canine ventricular muscle fibre.; value ranges from -4-17; parameters: species or system Canis lupus familiaris, Muscle tissue
Canis familiaris [38] = species on record: Canis familiaris; test: Maximum percent change in functional refractory period (FRP) at 0.1 uM on Canine ventricular muscle fibre.; parameters: species or system Canis lupus familiaris, Muscle tissue; procedure, shortened: as §2
Cavia porcellus [39] = species on record: Cavia porcellus; test: Concentration of compound ( ) which gives a 20% decrease in contractile force was tested on papillary muscle of guinea pig, activity was expressed as EC-20.; type: functional; conditions: Muscle tissue; procedure, shortened: as §4

| Vmax (Canis familiaris [1]) | Vmax (Canis familiaris [2]) | Vmax (Canis familiaris [3]) | Vmax (Canis familiaris [12]) | Compound | CT (Canis familiaris [4]) | APD95 (Canis familiaris [6]) | APD95 (Canis familiaris [7]) | FRP (Canis familiaris [10]) | EC20 (Cavia porcellus [11]) | CT (Canis familiaris [13]) | FRP (Canis familiaris [15]) | CT (Canis familiaris [17]) | APD95 (Canis familiaris [18]) | EC20 (Cavia porcellus [20]) | CT (Canis familiaris [28]) | other results |
| --- | --- | --- | --- | --- | --- | --- | --- | --- | --- | --- | --- | --- | --- | --- | --- | --- |
| -7% | -13% | -13% |  | CCN(CC)CCCNC(=O)c1cc2ccccc2[nH]1 | -11% | -14% | 16% | 5% | 26 µM |  |  |  |  |  |  | CT (Canis familiaris [5]): Minimal; APD95 (Canis familiaris [8]): 9.6%; FRP (Canis familiaris [9]): 5% |
| -2.3% | 5% | -6% | -35% | CCN(CC)CCNC(=O)c1cc2ccccc2[nH]1 | 15% | -24% | 16% and 18% | 15% | 16 µM | Minimal | 24% |  |  |  |  | APD95 (Canis familiaris [14]): 14.3% |
| -37.7% | -30% | -66% |  | CCN(CC)CCNC(=O)c1cc2cccc(OCc3ccccc3)c2[nH]1 | 4% |  | 17% | 2% |  |  | 10% | -13% | -25% | 6 µM |  | Vmax [16]: Conduction block; APD95 (Canis familiaris [19]): -7% |
|  | -33% | -56% |  | CCN(CC)CCCNC(=O)c1cc2cccc(OCc3ccccc3)c2[nH]1 |  | 18% | -11% |  |  |  | 7% |  | -38% | 8 µM |  | Vmax (Canis familiaris [21]): -30.3%; Vmax [22]: -79%; CT (Canis familiaris [23]): -4%; CT (Canis familiaris [24]): -4%; APD95 (Canis familiaris [25]): -16.3%; FRP (Canis familiaris [26]): 20%; FRP (Canis familiaris [27]): 8% |
| 0.3% |  | -12% | -7% | CCN(CC)CCNC(=O)c1c(O)cc(C)nc1C | -16% | 4% | 4% | 21% |  |  | 26% | -5% |  |  | -5% | APD95 (Canis familiaris [29]): 5%; APD95 (Canis familiaris [30]): 3%; EC20 (Cavia porcellus [31]): Not reached; Vmax (Canis familiaris [32]): -5% |
|  |  |  |  | CCN(CC)CCCNC(=O)c1[nH]c(C)c(C)c1C | 8% | -5% | 7% |  |  | Minimal | 28% |  | 26% |  | 6% | Vmax (Canis familiaris [33]): -14.3%; CT (Canis familiaris [34]): -9%; APD95 (Canis familiaris [35]): 8.3%; Vmax (uM) (Canis familiaris [36]): -15%; FRP (Canis familiaris [37]): 5.7%; FRP (Canis familiaris [38]): 4%; EC20 (Cavia porcellus [39]): 50 µM |
